Compound activity as filed in PubChem.
NR2E3 ag-1 = inhibitors of NR2E3-RetCOR corepressor binding, primary screen, NR2E3 agonist project, biochemical, TR-FRET, GST-NR2E3, biotin-RetCOR. Photoreceptor-specific nuclear receptor (Homo sapiens), Q9Y5X4. 1536-well. inhibition of corepressor binding, % at 4.78 µM. actives 0.12% (n = 320,000). AID 2300, 2010;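 active = percent inhibition above the cutoff of mean plus 3 SD of all tested compounds, set per screening campaign, cut at about 20% in these data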
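Format: 1536-well format; test system: GST-NR2E3 and biotin-RetCOR proteins; read-out basis: percent inhibition of TR-FRET ratio; timing: 5 h incubation at 4 °C; detection: time-resolved FRET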
VLA-4 inh = inhibition in human VLA-4 binding assay, primary screen, VLA-4 allosteric modulator project, MLPCN library, flow cytometry, VLA-4 expressing cells; ligand binding flow cytometry; inhibition, % (about 7 µM as worked out from the volumes in the protocol); actives 0.2% (n = 330,000); in the data active = inhibition above about 50%
PG9 binder = binders of HIV-1 gp120 antibody PG9, primary screen, biochemical, TR-FRET; inhibition, % at 6.7 µM; TR-FRET gp120-PG9 antibody binding; actives 0.43% (n = 360,000); in the data active = inhibition above about 8.5%
NR2E3 ag-2 = NR2E3 agonists in two-hybrid cells, primary screen, cell-based, luminescence, CHO-S, Gal4-NCOR/VP16-NR2E3; Photoreceptor-specific nuclear receptor (Homo sapiens), Q9Y5X4; luciferase; inhibition of corepressor binding, % at 3.98 µM; actives 0.35% (n = 360,000); AID 602229, 2012;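 active = inhibition above the mean of all tested compounds plus 3 SD, cut at about 70% in these data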;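 note: higher means lower luciferase signal from less NR2E3 corepressor binding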
NR1D1 modulator = modulators of Rev-erb alpha DNA binding, primary screen, biochemical, FITC-DNA, fluorescence polarization, uHTS. Nuclear receptor subfamily 1 group D member 1 (Homo sapiens), P20393. Rev-erbα–FITC-DNA binding, 90 min. activity, % at 10 µM. actives 0.79% (n = 370,000);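 active = activity above about 14%, limit read from the data; passing the limit was not always enough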
Target sequence (P20393 whole entry, looked up): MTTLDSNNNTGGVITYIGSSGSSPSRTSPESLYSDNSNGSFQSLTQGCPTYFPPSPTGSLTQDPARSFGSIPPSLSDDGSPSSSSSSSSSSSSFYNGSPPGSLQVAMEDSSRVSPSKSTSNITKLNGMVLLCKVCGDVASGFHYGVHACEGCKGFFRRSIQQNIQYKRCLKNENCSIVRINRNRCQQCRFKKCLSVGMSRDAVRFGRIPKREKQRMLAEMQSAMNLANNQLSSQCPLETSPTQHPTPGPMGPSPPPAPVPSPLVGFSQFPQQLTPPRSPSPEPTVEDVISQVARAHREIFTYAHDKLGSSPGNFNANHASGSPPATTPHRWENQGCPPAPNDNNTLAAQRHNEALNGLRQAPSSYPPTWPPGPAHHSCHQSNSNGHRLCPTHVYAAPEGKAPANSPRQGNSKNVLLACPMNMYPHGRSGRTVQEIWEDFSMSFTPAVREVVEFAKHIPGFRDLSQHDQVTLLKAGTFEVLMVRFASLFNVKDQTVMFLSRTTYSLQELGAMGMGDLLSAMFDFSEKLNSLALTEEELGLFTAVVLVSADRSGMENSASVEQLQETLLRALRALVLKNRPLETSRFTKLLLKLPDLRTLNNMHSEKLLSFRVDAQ
NR2E3 ag conf = NR2E3 agonist confirmation in cells, cell-based, luminescence, CHO-S two-hybrid; actives 51% (n = 2,300); shares compounds with NR2E3 ag-2; CHO-S mammalian two-hybrid NR2E3-NCOR, luciferase luminescence; inhibition, % at 3.98 µM;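 active = average inhibition above a cutoff equal to the mean inhibition of all tested compounds plus one SD, cut at about 70% in these data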
GAL4-VP16 luc = GAL4-VP16 reporter modulators, confirmation, counter-screen for NR2E3 agonist project, cell-based, luminescence, CHO-S, high throughput | shares compounds with NR2E3 ag-2 | inhibition, % at 3.98 µM | AID 624379, 2012 | CHO-S GAL4-VP16 luciferase reporter | actives 29% (n = 2,300);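 active = mean inhibition above a cutoff equal to the average over all tested compounds plus one standard deviation, cut at about 70% in these data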;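 note: luciferase from a UAS reporter driven by GAL4-VP16 transactivation; higher means less reporter light so more repression of VP16 activity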
Large screens that a line does not name were inactive (follow-up assays come after a bar, where shown). In the library only some 1.6% were active in any assay of this set; here they are far more common.

Cc1nc(SCC(=O)O)c2oc3ccccc3c2n1	none
COc1cc(/C=N/NC(=O)c2sc(N)c(C#N)c2C)cc(Br)c1O	none | NR2E3 ag conf inactive | GAL4-VP16 luc inactive
C=C(C)CSc1cc(C)c(C#N)c2nc3ccccc3n12	none
COc1cccc(C(=O)c2sc(NC(C)C)nc2N)c1	NR2E3 ag-2 94 | NR2E3 ag conf 94 | GAL4-VP16 luc inactive
Cc1[nH]n2c(=O)cc(C(C)(C)C)nc2c1-c1ccccc1	none | NR2E3 ag conf 100 | GAL4-VP16 luc 96
OC(c1cc(-c2ccc(C(F)(F)F)cc2)nc(C(F)(F)F)c1)C1CCCCN1 (centres undefined)	NR2E3 ag-2 92 | NR2E3 ag conf inactive | GAL4-VP16 luc inactive
CCN1/C(=C\c2ccc3cc(C)ccc3[n+]2CC)Sc2cc(C)c(C)cc21	NR2E3 ag-2 85 (no result: NR2E3 ag-1, VLA-4 inh) | NR2E3 ag conf 98 | GAL4-VP16 luc 87
CCCCC1Cc2[nH]c(=S)[nH]c(=O)c2C(c2cccc3ccccc23)O1 (centres undefined)	none (no result: NR2E3 ag-1, VLA-4 inh)
Cc1[nH]n2c(=O)cc(-c3ccc([N+](=O)[O-])cc3)nc2c1-c1ccccc1	NR2E3 ag-2 97 | NR2E3 ag conf 99 | GAL4-VP16 luc inactive
COCCn1c(SCC(=O)Nc2cc(C)on2)nc2ccccc2c1=O	none
COc1ccc(N2CCN(CCCNC(=O)COc3ccc(F)cc3)CC2)cc1	none (no result: NR2E3 ag-1, VLA-4 inh, PG9 binder, NR2E3 ag-2)
COC(=O)[C@]1(CNS(=O)(=O)C2CC2)CC(=O)N(C)[C@@H]1c1ccccc1	none (no result: NR2E3 ag-1, VLA-4 inh, PG9 binder, NR2E3 ag-2)
CCOC(=O)c1sc2nccc(N(C)C)c2c1N=CNOCc1ccccc1	none
CCC(=O)NN1CCc2cc3ccc(C)cc3nc21	none
CCOC(=O)c1c(NC(=O)CN(C)C)sc(C(=O)N(CC)CC)c1C	none
Cc1ccccc1NC(=O)CN1C(=O)c2cccnc2Oc2ccc(Cl)cc21	none
COC1C=CC=C(C)C(=O)NC2=CC(=O)C(N)=C(CC(C)CC(OC)C(O)C(C)C=C(C)C1OC(N)=O)C2=O (centres undefined)	NR2E3 ag-2 91 (no result: NR2E3 ag-1, VLA-4 inh) | NR2E3 ag conf 97 | GAL4-VP16 luc inactive
Cc1cc(N2C(=O)C(O)=C(C(=O)c3ccco3)C2c2cccc(Cl)c2)no1 (centres undefined)	none
Cc1ccnc2c1ccc1cccnc12	NR2E3 ag-2 74 (no result: NR2E3 ag-1, VLA-4 inh) | NR2E3 ag conf inactive | GAL4-VP16 luc inactive
Fc1ccc2[nH]c3c(N4CCc5ccccc5C4)ncnc3c2c1	NR2E3 ag-2 73 | NR2E3 ag conf 94 | GAL4-VP16 luc 87
CCn1nnc2cc(C(=O)O)ccc21	none
CC(C)C(=O)N[C@H]1CCC2C3CC=C4C[C@@H](O)CC[C@]4(C)C3CC[C@@]21C (some centres undefined)	none (no result: NR2E3 ag-1)
O=[N+]([O-])c1ccc2nc(C3CCCCC3)[nH]c2c1	none
COc1ccc(CN(C)C(=O)c2cc(-c3ccccc3)nc3ccc(C)cc23)c(OC)c1	none (no result: NR2E3 ag-1, VLA-4 inh)
Cc1sc2ncnc(NC3CCN(Cc4ccccc4)CC3)c2c1C	NR2E3 ag-2 75 | NR2E3 ag conf 95 | GAL4-VP16 luc 80
COc1ccc(C(=O)c2sc(NC(C)C)nc2N)cc1OC	none | NR2E3 ag conf inactive | GAL4-VP16 luc inactive
COc1ccc(C2C(C(=O)c3ccc(C)o3)=C(O)C(=O)N2Cc2cccnc2)cc1OC (centres undefined)	none
COc1cccc2cc(C(=O)NCc3ccc(Cl)cc3)c(=N)oc12	none
COC(=O)[C@]12C[C@H](CC(=O)N3CCCCC3)C(=O)N(Cc3ccccc3)C1=C[C@H](COCc1ccccc1)O[C@@H]2C	none (no result: NR2E3 ag-1, VLA-4 inh, PG9 binder, NR2E3 ag-2)
COc1ccc(C2C(C(=O)Nc3ccc(F)cc3)CCC(=O)N2c2ccc(OC)cc2)cc1 (centres undefined)	none (no result: NR2E3 ag-1, VLA-4 inh, PG9 binder, NR2E3 ag-2)
CCOC(=O)N1CCN(C(=O)/C(=C/c2ccc(N(C)C)cc2)NC(=O)c2ccccc2)CC1	none
Cc1cc(C(=O)NC2CCCc3c2cnn3-c2ccc(C(C)(C)C)cc2)nn1C (centres undefined)	NR2E3 ag-2 101 | NR2E3 ag conf 94 | GAL4-VP16 luc 82
CCOC(=O)c1ccc(NC(=O)CSc2nnc(SCc3cccc4ccccc34)s2)cc1	none (no result: NR2E3 ag-1, VLA-4 inh, PG9 binder, NR2E3 ag-2)
CCC(=O)N1CCc2cc(S(=O)(=O)NC(Cc3ccccc3)C(=O)O)ccc21 (centres undefined)	none
Cc1[nH]c2ccccc2c(=O)c1C(=O)/C=C/c1ccccc1	none | NR2E3 ag conf inactive | GAL4-VP16 luc inactive
C#CC(c1ccccc1)(c1ccccc1)n1ccnc1	none (no result: NR2E3 ag-1, VLA-4 inh)
CCOC(=O)c1c(-c2ccsc2)csc1N	none
CCCCNC(=O)C1(C)CCN1C(=O)c1ccncc1 (centres undefined)	none (no result: NR2E3 ag-1, VLA-4 inh)
COc1ccc(CCN2CCC(Nc3nc4ccccc4n3Cc3ccc(F)cc3)CC2)cc1	none
OC[C@@H]1CN(Cc2ccc(-c3ccccc3)cc2)C[C@H](n2cnc3c(NC4CCC4)ncnc32)O1	NR2E3 ag-2 80 (no result: NR2E3 ag-1, VLA-4 inh) | NR2E3 ag conf 91 | GAL4-VP16 luc 79
COc1ccc(-c2cc(C(F)(F)F)c(C#N)c(SCC(=O)Nc3ccccc3C#N)n2)cc1	none (no result: PG9 binder, NR2E3 ag-2, NR1D1 modulator)
Clc1ccc(OCCN2CCN(c3ncnc4sccc34)CC2)cc1	NR2E3 ag-2 89 | NR2E3 ag conf 98 | GAL4-VP16 luc 93
Cc1cc(N2C(=O)C(O)=C(C(=O)c3ccc(C)o3)C2c2cccc(Oc3ccccc3)c2)no1 (centres undefined)	none
CC(=O)N1CC(C)Sc2ccc(S(=O)(=O)NCCc3ccc(C)cc3)cc21 (centres undefined)	NR2E3 ag-2 80 | NR2E3 ag conf 74 | GAL4-VP16 luc inactive
C#C[C@]1(O)CCC2C3CCc4cc(O)ccc4C3CC[C@@]21C (some centres undefined)	none (no result: NR2E3 ag-1, VLA-4 inh, PG9 binder, NR2E3 ag-2)
Cc1ccccc1-c1cc(C(=O)Nc2sc(C(=O)OC(C)C)c(C)c2C#N)c2ccccc2n1	NR2E3 ag-2 92 | NR2E3 ag conf 100 | GAL4-VP16 luc 88
